These results are taken from ChEMBL document CHEMBL4823325, “Synthesis of Benzoazepine Derivatives via Azide Rearrangement and Evaluation of Their Antianxiety Activities” (ACS Med Chem Lett, 2021).

One series concerns HEK293. Description: Cytotoxicity against human HEK293 cells assessed as reduction in cell viability measured after 24 hrs by MTT assay. Type of series: cell-based. To be noted: HEK293, 24 h. A general note: Formazan colour is commonly taken as a measure of viable cells.
The test system of series [1] is Rattus norvegicus. The experiment in a line: Anxiolytic activity in restraint stress induced anxiety Wistar rat model assessed as increase in time spent in open arm at 2 mg/kg, po measured after 30 mins by elevated plus maze test. Type of series: functional, organism-based. Put shortly: (§1)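 Rats were stressed by immobilization in a plastic restrainer for 2 h/day for 14 days. Test compounds were given at 2 mg/kg 30 min before the elevated plus maze, six rats per group. Read-outs were percent open arm entry, percent open arm time and anxiety index (higher index means more anxiety). Groups were compared with nonstressed vehicle and stressed vehicle groups.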

The test system of series [2] is Rattus norvegicus. The experiment in a line: Anxiolytic activity in restraint stress induced anxiety Wistar rat model assessed as decrease in anxiety index at 2 mg/kg, po measured after 30 mins by elevated plus maze test. It counts as functional, organism-based. Put shortly:
as §1

The subject of series [3] is Rattus norvegicus. Description: Anxiolytic activity in restraint stress induced anxiety Wistar rat model assessed as increase in open arm entry at 2 mg/kg, po measured after 30 mins by elevated plus maze test. It counts as functional, organism-based. In short, it runs like this:
as §1

Series [4] deals with Rattus norvegicus. The experiment in a line: Anxiolytic activity in restraint stress induced anxiety Wistar rat model assessed as increase in time spent in inner zone at 2 mg/kg, po measured after 30 mins by open field test. It counts as functional, organism-based. In short, it runs like this: (§2)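 Restraint stress was applied by immobilization in a plastic restrainer for 2 h/day over 14 days. Rats received 2 mg/kg 30 min before the open field test, six per group. Inner zone time was scored as the anxiety measure and the number of total lines crossed as locomotor activity. Groups were compared with nonstressed vehicle and stressed vehicle groups.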

Series [5] deals with Rattus norvegicus. Description: Induction of hyperlocomotor activity in restraint stress induced anxiety Wistar rat model assessed as increase in total lines crossed at 2 mg/kg, po measured after 30 mins by open field test. It counts as functional, organism-based. Put shortly: as §2
Series [6] in a line: Effect on locomotor activity in normal Wistar rat assessed as effect on total open arm entry at 2 mg/kg, po measured after 30 mins by elevated plus maze test. The conditions noted are these: in vivo, 0.5 h.
The test system of series [7] is Rattus norvegicus. The experiment in a line: Anxiolytic activity in restraint stress induced anxiety Wistar rat model assessed as decrease in time spent in outer zone at 2 mg/kg, po measured after 30 mins by open field test. It counts as functional, organism-based. In short, it runs like this:
(§3)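 Open field test in rats stressed by immobilisation in a plastic restrainer for 2 h/day for 14 days, with non-stressed controls. Animals received 2 mg/kg acutely 30 min before testing, six rats per group. Readouts were inner zone time, outer zone time, total lines crossed (locomotion) and rearing (exploration).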

Series [8] deals with Rattus norvegicus. The experiment in a line: Anxiolytic activity in restraint stress induced anxiety Wistar rat model assessed as decrease in rearing behaviour at 2 mg/kg, po measured after 30 mins by open field test. Type of series: functional, organism-based. In short, it runs like this: as §3

Structures are written as SMILES. Activity calls are given as the source filed them. No cut-off for these calls is given here.

Broadly, the IC50 is the concentration needed to halve the response being measured. For `COc1ccc2c(c1)Cc1cccc(F)c1NC2`, the IC50 with HEK293 was found to be 6.19 µM.
The same measure, in the same setting: the value for `COc1ccc2c(c1)CCc1ccccc1NC2` was 14.1 µM.
As to `COc1ccc2c(c1)Cc1ccccc1NC2`, the result in the series on Rattus norvegicus [1], in the series with Rattus norvegicus [2], with Rattus norvegicus [3], in the series with Rattus norvegicus [4] and in the series on Rattus norvegicus [5] was Active. The IC50 in the series with HEK293 worked out at 65.7 µM. In addition, the Activity result in series [6] is on record as “Non-Toxic”.
`COc1ccc2c(c1)Cc1cc(F)ccc1NC2`: the result in the series with Rattus norvegicus [1], in the series with Rattus norvegicus [2], with Rattus norvegicus [3], in the series on Rattus norvegicus [4] and with Rattus norvegicus [5] was Active. Also, the IC50 in the series on HEK293 is 0.16 µM. In addition, in series [6], the Activity entry is given as “Non-Toxic”.
Take `c1ccc(Oc2ccc3c(c2)Cc2ccccc2NC3)cc1`: the IC50 in the series on HEK293 was determined as 4.43 µM.
Regarding `COc1ccc2c(c1)NCc1ccc(Oc3ccccc3)cc1C2`, in the series on HEK293, the IC50 is 2.12 µM.
As for `Clc1ccc2c(c1)NCc1ccc(Oc3ccccc3)cc1C2`, the result in the series on Rattus norvegicus [1], in the series with Rattus norvegicus [2], in the series with Rattus norvegicus [3], with Rattus norvegicus [4] and with Rattus norvegicus [5] was Active. In addition, in the series with HEK293, the half-maximal inhibitory concentration (IC50) is 14.2 µM. In addition, the Activity result in [6] is reported as “Non-Toxic”.
Regarding `COc1ccc2c(c1)Cc1cc(Cl)ccc1NC2`, the 50% inhibitory concentration (IC50) in the series with HEK293 is 2.29 µM.
As for `CN1C(=O)CN=C(c2ccccc2)c2cc(Cl)ccc21` [DIAZEPAM], the result in the series on Rattus norvegicus [7], in the series with Rattus norvegicus [1], in the series on Rattus norvegicus [2], in the series with Rattus norvegicus [3], with Rattus norvegicus [4] and in the series with Rattus norvegicus [5] was Active. In the series with Rattus norvegicus [8], the outcome was Active. For the same compound, in the series on HEK293, the IC50 turned out to be 87.9 µM.
Turning to `COc1ccc2c(c1)Cc1cc3c(cc1NC2)OCO3`, the IC50 with HEK293 stood at 14.5 µM.
Still for that read-out and setting: the value for `COc1ccc2c(c1)Cc1c(F)cccc1NC2` was 0.77 µM.
As for `COc1ccc2c(c1)Cc1ccc(Cl)cc1NC2`, the result with Rattus norvegicus [1], in the series on Rattus norvegicus [2], with Rattus norvegicus [3], with Rattus norvegicus [4] and with Rattus norvegicus [5] was Active. For the same compound, in the series with HEK293, the IC50 is 12.6 µM. Also, the Activity result in series [6] was “Non-Toxic”.
On to `COc1cc2c(c(OC)c1)CNc1ccccc1C2`, for which the IC50 in the series with HEK293 was found to be 6.44 µM.
Consider `COc1ccc2c(c1)Cc1ccc(OC)cc1NC2`, for which the IC50 with HEK293 is 1.09 µM.
Regarding `Fc1cccc2c1NCc1ccc(Oc3ccccc3)cc1C2`, the outcome in the series on Rattus norvegicus [1], in the series on Rattus norvegicus [2], in the series on Rattus norvegicus [3], in the series with Rattus norvegicus [4] and with Rattus norvegicus [5] was Active. Also, the concentration for half-maximal inhibition (IC50) with HEK293 worked out at 13.7 µM. The Activity result in [6] was “Non-Toxic”.
